# Assay results published in publication PMC2646257 (Journal of medicinal chemistry, 2009).
# “And” between values parts separate entries of the source, which are not always exact repeats. Equal entries are not always repeated. Where two headings read alike, the source gives them in different places.
# Experiments:
# [1] = mouse; cited from earlier work
# [2] = Radiochemical stability of formulated radioligand; assay type: physicochemical; conditions: formulated [^18F]9
# [3] = Stability in sodium phosphate buffer; assay type: physicochemical; conditions: sodium phosphate buffer (0.15 M, pH 7.4), room temperature
# How it was run: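 Radioligand was incubated in 0.15 M sodium phosphate buffer, pH 7.4, at room temperature for 2 h and analysed by HPLC.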
# PBR [4] = test: PET imaging in monkeys; assay type: in vivo, rhesus monkey; conditions: monkey
# How it was run: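 Male rhesus monkeys (11–15 kg) received an i.v. bolus of radioligand (2.76–5.80 mCi; 0.068–0.276 μg/kg) and were scanned up to 300 min. In pre-block, PBR ligand (3 mg/kg i.v.) was given 24 min before radioligand and imaging ran 120 min. In displacement, one monkey received 1.28 mCi, then 3 mg/kg i.v. at 60 min, with 240 min scanning. Uptake was given as %SUV. Images were co-registered with T1 1.5-T MRI.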
# [5] = Stability to rat brain homogenate in vitro; assay type: in vitro ADME; conditions: 37 °C, up to 60 min
# How it was run: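 Excised rat brain (1.70 g) was homogenized in 3 mL saline, spiked with 5 μCi radioligand and incubated at 37 °C. Aliquots (n = 6) were taken periodically up to 60 min into acetonitrile, centrifuged and analysed by radio-HPLC for % parent and radiometabolites. A second brain, homogenized in saline/acetonitrile before spiking, served as reference.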
# [6] = Plasma free fraction, monkey; assay type: in vitro ADME; conditions: two monkeys, one value each (n = 9 and n = 3)
# How it was run: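 Radioligand was added to plasma and placed on a centrifugal ultrafiltration unit. The unit was spun at 5000g, and all filter-unit components were counted for radioactivity to derive free fraction.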
# [7] = Emergence of radiometabolites in monkey plasma in vivo; design: species or system rhesus monkey
# How it was run: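 Three male rhesus monkeys (11–15 kg) received i.v. bolus radioligand during four PET scans: three baseline and one pre-block (PBR ligand 3 mg/kg i.v., 24 min before). Arterial blood was drawn periodically from the femoral artery into heparin tubes and centrifuged. Plasma (1 mL) was mixed with acetonitrile (1.5 mL) and centrifuged. Supernatant was analysed by radio-HPLC for % parent and radiometabolites. Plasma concentration was expressed as %SUV.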
# [8] = Emergence of radiometabolites in rat plasma, brain and urine in vivo
# How it was run: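 Four rats (277–623 g) were kept under 1.5% isoflurane in oxygen at 37 °C. Two received NCA radioligand i.v. (0.812 or 1.32 mCi; >1.39 Ci/μmol) and were killed at 30 or 95 min. Two received carrier-added radioligand (0.86 or 0.89 mCi; ~0.13 Ci/μmol; saline with 10% ethanol, 5% Tween 80), had 5 mL saline i.p. 30 min before, and were killed at 60 min with urine collected. Plasma was deproteinized. Brain was homogenized on ice in saline/acetonitrile plus water and centrifuged. Analysis was by radio-HPLC.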
# [9] = assay type: in vitro ADME, rat; conditions: 30 min
# PBR [10] = conditions: cited from earlier work
# [11] = LC-MS-MS search for metabolites in rat brain, urine and plasma in vivo
# How it was run: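 Three rats under 1.5% isoflurane received non-radioactive test compound (2.26 ± 0.76 mg) via the penile vein over 9 min, in 0.9 mL saline with 10% ethanol and Cremophor EL or Tween 80. Urethras were clamped; saline 0.1 mL was given i.v. every 30 min. Blood and urine were taken at 60 or 115 min. Brain was homogenized twice in acetonitrile/water and spun at 10,000g for 10 min. Plasma was deproteinized with acetonitrile. Samples were stored at −70 °C and analysed by LC-MS-MS.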
# [12] = two rats, carrier-added, 60 min
structure (smiles),measurement,setting,value
COc1ccc(OC[18F])c(CN(C(C)=O)c2cc(F)ccc2Oc2ccccc2)c1 [[^18F]4],defluorination,[1],rapidly defluorinated
"COc1ccc(OC)c(CN(C(=O)C[18F])c2ccccc2Oc2ccccc2)c1 [[^18F]9, [^18F]N-fluoroacetyl-N-(2,5-dimethoxybenzyl)-2-phenoxyaniline]",time radiochemically stable,[2],at least 4 h
same,time stable in buffer,[3],> 2 h
same,defluorination (uptake of radioactivity into skull),PBR [4]; PET images 60-120 min,does not defluorinate significantly
same,maximal brain uptake,"PBR [4]; choroid plexus of fourth ventricle, baseline, n = 4",371 ± 89 % SUV
same,proportion of brain radioactivity displaced,"PBR [4]; choroid plexus, 1 (3 mg/kg i.v.) given 60 min after [^18F]9",up to 90%
same,unchanged radioligand after incubation,[5],> 99.2%
same,plasma free fraction (fP),[6],3.5 ± 0.2% and 1.34 ± 0.1%
same,time for radiometabolite to reach half of plasma radioactivity,"[7]; baseline, the one monkey also studied with pre-block",24 min
same,"minor radiometabolite, share of total plasma radioactivity","[7]; monkey plasma, all samples except one",≤ 4%
same,"peak plasma concentration of unchanged [^18F]9, pre-block versus baseline","[7]; monkey, %SUV, same monkey",~18 fold
same,time at which plasma is composed equally of radiometabolite and [^18F]9,"[7]; monkey, baseline experiments, n = 3",31.1 ± 14.7 min
same,time at which plasma is composed equally of radiometabolite and [^18F]9,"[7]; monkey, pre-block with 1 (3 mg/kg i.v.), 3 mg/kg",4.0 min and 4 min
same,"minor radiometabolite, share of total plasma radioactivity","[7]; one monkey, one plasma sample at 60 min after injection",8%
same,[^18F]9 as share of plasma radioactivity,"[8]; rat, NCA, mass dose 0.85 μg/kg, 30 min, n = 2",12.5%
same,"minor radiometabolite, share of total radioactivity","[8]; second rat, NCA, mass dose 3.78 μg/kg",< 5%
same,"minor radiometabolite, share of brain radioactivity",[8]; [12],< 5%
same,"minor radiometabolite, share of plasma radioactivity",[8]; [12],< 3%
same,"minor radiometabolite, share of urine radioactivity",[8]; [12],9.9 ± 2.2%
"O=C(C[18F])Nc1ccccc1Oc1ccccc1 [[^18F]11, [^18F]2-fluoro-N-(2-phenoxyphenyl)acetamide]",conversion into polar radiometabolite(s),[9]; rat brain homogenate,> 99.9%
same,conversion into polar radiometabolite(s),[9]; rat whole blood,> 99.9%
"COc1ccc(OC)c(CN(C(=O)CF)c2ccccc2Oc2ccccc2)c1 [compound 9, N-Fluoroacetyl-N-(2,5-dimethoxybenzyl)-2-phenoxyaniline]",selectivity for PBR,PBR [10],selective for PBR
same,unchanged 9 in urine by LC-MS-MS,[11],not detected
same,unchanged 9 in brain and plasma by LC-MS-MS,[11]; sampled at 115 min after administration,detected
